Assay results taken from PMC7729281 (Biochemistry, 2020).
“And” between values parts separate entries of the source, which are not always exact repeats. Identical values can stand only once. Like-named read-outs stand apart in the source and are kept apart here. Values belong to the molecule of their own block, whether it stands above or below them.

What was measured:
[1] = test system: M2-polarized macrophages; conditions: M2-polarized macrophages challenged by inhibitor ref 44; cited from earlier work
[2] = target: T1, h12-LOX (Homo sapiens, UniProt P18054); test: Allosteric modulation of 14S-HpDHA epoxidation by h12-LOX; format: biochemical; conditions: 1 μM 14S-HpDHA
T1 sequence (P18054 1-663): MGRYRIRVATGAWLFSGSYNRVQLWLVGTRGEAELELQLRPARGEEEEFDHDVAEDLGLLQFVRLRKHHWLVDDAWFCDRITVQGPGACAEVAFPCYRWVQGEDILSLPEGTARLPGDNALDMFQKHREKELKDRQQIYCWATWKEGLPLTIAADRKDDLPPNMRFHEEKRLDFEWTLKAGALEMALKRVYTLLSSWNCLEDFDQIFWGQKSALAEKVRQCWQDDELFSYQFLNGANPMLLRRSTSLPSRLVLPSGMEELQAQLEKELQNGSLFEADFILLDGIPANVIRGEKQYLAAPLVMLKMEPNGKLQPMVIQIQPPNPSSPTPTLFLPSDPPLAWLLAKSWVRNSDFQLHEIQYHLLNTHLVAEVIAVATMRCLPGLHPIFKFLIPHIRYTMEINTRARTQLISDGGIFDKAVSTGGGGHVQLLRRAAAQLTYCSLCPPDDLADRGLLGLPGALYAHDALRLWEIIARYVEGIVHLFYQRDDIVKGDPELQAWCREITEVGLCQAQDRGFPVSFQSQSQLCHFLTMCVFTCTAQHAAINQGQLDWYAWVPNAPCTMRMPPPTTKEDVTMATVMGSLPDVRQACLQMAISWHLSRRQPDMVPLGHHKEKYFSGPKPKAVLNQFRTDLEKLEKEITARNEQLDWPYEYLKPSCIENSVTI
In short: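 Recombinant human h15-LOX-1 (0.125 μM, 25 mM HEPES pH 7.5, 20 min) or h12-LOX (0.3 μM, pH 8.0, 1 h) reacted at room temperature with 1 μM 14S-HpDHA while oxylipin modulator was titrated (1–100 μM), or with 14S-HpDHA varied alone (1–50 μM). Products were reduced and analysed by LC-MS. Dehydration (epoxide) versus oxygenation product percentages were calculated, N = 3.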

[3] = test system: human platelets; test: Collagen-stimulated platelet aggregation; format: cell-based; conditions: 10 min incubation, collagen 0.25 μg/mL
In short: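 Washed human platelets were isolated by serial centrifugation and resuspended in Tyrode's buffer at 3 × 10^8/mL. They were preincubated with test compound (1–10 μM) for 10 min at 37 °C, then stimulated with 0.25 μg/mL collagen while stirring at 1100 rpm. Maximum aggregation was read as the light-transmittance change, mean ± SEM of 3–5 independent experiments. Comparison versus vehicle used one-way ANOVA with Dunnett's test.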

[4] = target: T2, h15-LOX-1 (Homo sapiens, UniProt P16050); conditions: h15-LOX-1 with AA, obtained previously ref 22; cited from earlier work
T2 sequence (P16050 1-662): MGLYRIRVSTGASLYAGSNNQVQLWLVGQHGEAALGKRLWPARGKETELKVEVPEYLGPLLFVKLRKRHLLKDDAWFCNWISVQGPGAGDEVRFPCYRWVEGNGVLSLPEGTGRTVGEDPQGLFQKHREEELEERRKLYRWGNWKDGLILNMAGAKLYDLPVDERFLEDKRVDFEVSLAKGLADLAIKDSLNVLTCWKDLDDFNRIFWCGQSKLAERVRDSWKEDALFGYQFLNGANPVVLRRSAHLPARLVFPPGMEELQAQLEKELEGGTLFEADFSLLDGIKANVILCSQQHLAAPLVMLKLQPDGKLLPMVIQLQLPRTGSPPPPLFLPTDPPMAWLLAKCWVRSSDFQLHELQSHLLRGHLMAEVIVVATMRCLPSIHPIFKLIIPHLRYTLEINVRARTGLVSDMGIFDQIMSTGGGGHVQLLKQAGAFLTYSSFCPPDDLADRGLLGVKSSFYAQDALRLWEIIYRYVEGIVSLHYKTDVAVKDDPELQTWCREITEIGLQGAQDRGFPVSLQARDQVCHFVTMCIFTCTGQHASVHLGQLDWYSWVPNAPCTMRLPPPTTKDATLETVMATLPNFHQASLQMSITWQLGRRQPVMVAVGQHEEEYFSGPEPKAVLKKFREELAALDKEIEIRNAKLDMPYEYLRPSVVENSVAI

[5] = target: T2, h15-LOX-1; test: Product analysis of h15-LOX-1 reactions; format: biochemical
In short: (§1)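 h15-LOX-1 (0.125 μM, pH 7.5) or h12-LOX (0.300 μM, pH 8.0) was reacted in 25 mM HEPES at room temperature under ambient O2. Substrates were 10 μM DHA for 1 min (monitored at 234 nm) or 1 μM 14S-HpDHA for 20 min (h15-LOX-1) or 1 h (h12-LOX) (monitored at 270 nm). Reactions were quenched with acetic acid, spiked with d5-maresin-1, extracted into DCM and background-subtracted against a no-enzyme control. Split samples were run with or without trimethyl phosphite reduction. Products were identified by C18 LC-MS/MS (qTOF), N = 3.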

[6] = target: T2, h15-LOX-1; test: Steady-state kinetics of h15-LOX-1; conditions: for fold difference of kcat/KM: h15-LOX-1, kcat/KM of enzyme with DHA set to 1 (Table 5)
[7] = target: T1, h12-LOX; test: Product analysis of h12-LOX reactions; format: biochemical
In short: as §1

[8] = target: T1, h12-LOX; test: Steady-state kinetics of h12-LOX
[9] = test system: human platelets; test: Ex vivo platelet incubation and lipidomics; format: cell-based; conditions: human platelets + DHA, with inhibitor; data not shown
[10] = substrate: CCCCC/C=C\C/C=C\C/C=C\C/C=C\CCCC(=O)O; test: purified protein, by the assay type; conditions: other: h12-LOX + substrate, 25 mM HEPES pH 8.0, RT
[11] = substrate: CC/C=C\C/C=C\C/C=C\C/C=C\C/C=C\C/C=C\CCC(=O)O; test: purified protein, by the assay type
[12] = h15-LOX-1 + substrate, 25 mM HEPES pH 7.5, RT
[13] = h12-LOX + substrate, 25 mM HEPES pH 8.0, RT
[14] = other: h12-LOX + substrate, 25 mM HEPES pH 8.0, RT
[15] = other: h15-LOX-1 + substrate, 25 mM HEPES pH 7.5, RT

Molecule: O=C(Nc1ccc(F)cc1Cl)c1n[nH]c(Cl)c1Cl [BLX-3887]
decrease of 14S-HDHA production [1]: 45%
decrease of maresin production [1]: 70%

allosteric effect on epoxidation ([2]; titration of modulator): no allosteric effect
Molecule: CCCCC/C=C\C[C@H](O)/C=C/C=C\C/C=C\CCCC(=O)O [12S-HETE, 12S-hydroxy-5Z,8Z,10E,14Z-eicosatetraenoic acid, reference compound]

Molecule: CCCCC/C=C\C[C@H](O)/C=C/C=C\CCCCCCC(=O)O [12S-HETrE, 12S-hydroxy-8Z,10E,14Z-eicosatrienoic acid, reference compound]
concentration required to completely inhibit platelet aggregation [3]: 5 to 10 µM

product profile: ω-9 oxylipin 12S-HETE / 12S-HpETE ([5]; h15-LOX-1 + AA): 10%
Molecule: CCCCC/C=C\C/C=C\C/C=C\C/C=C\CCCC(=O)O [AA, arachidonic acid]
Km [4]: 2.7 ± 0.3 µM
kcat [4]: 5.3 ± 0.4 s⁻¹

fold difference of 14S-HpDHA biosynthetic flux ([6]; h15-LOX-1 + DHA): 1.0
14S-HpDHA biosynthetic flux ([6]; h15-LOX-1 + DHA, B.F. = kcat/KM * % product): 0.14
fold difference of kcat/KM [6]: 1.0
product profile: 11S-HpDHA (ω-12) ([7]; h12-LOX + 10 μM DHA, 1 min): 19% and 19 ± 3%
product profile: 14S-HpDHA (ω-9) ([7]; h12-LOX + 10 μM DHA, 1 min): 81% and 81 ± 3%
product profile: 17S-HpDHA (ω-6) ([7]; h12-LOX + 10 μM DHA, 1 min): <1.0%
14S-HpDHA product selectivity of h12-LOX greater than that of h15-LOX-1 ([7]; substrate DHA): 2 fold
product profile: 11S-HpDHA (ω-12) ([5]; h15-LOX-1 + 10 μM DHA, 1 min): 12% and 12 ± 1%
product profile: 14S-HpDHA (ω-9) ([5]; h15-LOX-1 + 10 μM DHA, 1 min): 40 ± 1%
product profile: 17S-HpDHA (ω-6) ([5]; h15-LOX-1 + 10 μM DHA, 1 min): 46% and 46 ± 1%
14S-HpDHA biosynthetic flux ([8]; h12-LOX + DHA, B.F. = kcat/KM * % product): 11
fold difference of kcat/KM ([8]; h12-LOX, kcat/KM of enzyme with DHA set to 1 (Table 5)): 1.0
kcat/KM of h12-LOX greater than that of h15-LOX-1 ([8]; substrate DHA): 39 fold
Molecule: CC/C=C\C/C=C\C/C=C\C/C=C\C/C=C\C/C=C\CCC(=O)O [DHA, docosahexaenoic acid]

Molecule: COc1cccc(CNc2ccc(S(=O)(=O)Nc3nc4ccccc4s3)cc2)c1O [ML355]
reduction of 14S-HDHA and 11S-HDHA production [9]: approximately 70%

Molecule: CC/C=C\C/C=C\C[C@H](O)\C=C/C=C/C=C/[C@H](O)C/C=C\CCC(=O)O [MaR-1, 7R,14S-dihydroxy-4Z,8E,10E,12Z,16Z,19Z-docosahexaenoic acid, reference compound]
concentration required to completely inhibit platelet aggregation [3]: 5 to 10 µM

Molecule: CC/C=C\C/C=C\C[C@H](O)/C=C/C=C\C=C\[C@@H](O)C/C=C\CCC(=O)O [7S,14S-EZE-diHDHA, 7S,14S-dihydroxy-4Z,8E,10Z,12E,16Z,19Z-docosahexaenoic acid]
concentration required to completely inhibit platelet aggregation [3]: 5 to 10 µM

epoxidation product at end of titration ([2]; titration with modulator, 72.0% at start): 5.0%
Molecule: CC/C=C\C/C=C\C[C@H](O)/C=C/C=C\C/C=C\CCCCCC(=O)O [14S-HDPAω-3, 14S-hydroxy-7Z,10Z,12E,16Z,19Z-docosapentaenoic acid]

Km [6, 12]: 18 ± 4 µM
kcat [6, 12]: 0.57 ± 0.01 s⁻¹
fold difference of kcat/KM [6]: −13
Km [8, 13]: 210 ± 70 µM
kcat [8, 13]: 0.17 ± 0.03 s⁻¹
Molecule: CC/C=C\C/C=C\C[C@H](O)/C=C/C=C\C/C=C\C/C=C\CCC(=O)O [14S-HDHA, 14S-hydroxy-4Z,7Z,10Z,12E,16Z,19Z-docosahexaenoic acid]

B1: h12-LOX (Homo sapiens) (protein)
chain: T1 sequence (P18054 1-663)
Km [10]: 0.95 ± 0.1 µM
kcat [10]: 18 ± 0.8 s⁻¹
kcat/Km [10]: 1.9e+07 ± 2e+06 M⁻¹ s⁻¹
Km [11, 14]: 0.90 ± 0.06 µM
kcat [11, 14]: 13 ± 0.2 s⁻¹
kcat/Km [11, 14]: 1.4e+07 ± 800000 M⁻¹ s⁻¹

B2: h15-LOX-1 (Homo sapiens) (protein)
chain: T2 sequence (P16050 1-662)
Km [11, 15]: 6.7 ± 3 µM
kcat [11, 15]: 2.4 ± 0.6 s⁻¹
kcat/Km [11, 15]: 360000 ± 100000 M⁻¹ s⁻¹
